Shown are actives, neighbours in structure and some others; about 2.4% of the full set was active somewhere.
HNF4A DNA FP = change in binding of human HNF4 alpha to DNA; HNF4a-FITC DNA binding, fluorescence polarization, 1 h; activity change, % at 10 µM; actives 0.3% (n = 360,000); AID 1224865; in the data active means activity change above about 30%, passing the limit was not always enough
Rin1 Abl inh = blocks binding of human Rin1 to Abl. TR-FRET Rin1/Abl binding, biochemical. inhibition, % at 7.35 µM. actives 0.4% (n = 360,000). AID 588664; in the data active means inhibition above about 5%, passing the limit was not always enough
CSN inh = inhibitors of human CSN-mediated cullin deneddylation; Q92905; Purified CSN, SCF-Nedd8-OG deneddylation, fluorescence polarization; inhibition, % at 12.5 µM; actives 0.38% (n = 360,000); AID 651999;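 active means pattern-corrected inhibition above about 35%, with an unprinted fluorescence ratio check between 0.5 and 1.5, limit read from the data, passing the limit was not always enough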;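 further: 0% = enzyme with substrate and 100% = substrate without enzyme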
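Material: purified human Csn5 enzyme expressed in HEK293T cells / Medium: Tris buffer pH 7.5, NaCl, DTT, Tween-20, trehalose, ovalbumin / Compound dosing: 12.5 µM single point / Schedule: 90 min incubation of compound, enzyme and substrate at room temperature / Signal: fluorescence polarization of the substrate / Control set: no-enzyme wells high, enzyme-with-substrate wells low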
Neddylation inh = inhibitors of human cullin neddylation; P61081+Q13564; TR-FRET cullin neddylation, biochemical; inhibition, % at 25 µM; actives 0.58% (n = 360,000); AID 651699; in the data active means inhibition above about 36%
Target sequence (P61081 whole entry, looked up): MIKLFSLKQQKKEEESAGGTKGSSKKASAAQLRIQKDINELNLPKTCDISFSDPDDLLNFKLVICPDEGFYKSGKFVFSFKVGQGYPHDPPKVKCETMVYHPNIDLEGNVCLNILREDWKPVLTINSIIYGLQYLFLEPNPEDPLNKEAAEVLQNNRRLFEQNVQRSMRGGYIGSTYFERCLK
Target sequence (Q13564 whole entry, looked up): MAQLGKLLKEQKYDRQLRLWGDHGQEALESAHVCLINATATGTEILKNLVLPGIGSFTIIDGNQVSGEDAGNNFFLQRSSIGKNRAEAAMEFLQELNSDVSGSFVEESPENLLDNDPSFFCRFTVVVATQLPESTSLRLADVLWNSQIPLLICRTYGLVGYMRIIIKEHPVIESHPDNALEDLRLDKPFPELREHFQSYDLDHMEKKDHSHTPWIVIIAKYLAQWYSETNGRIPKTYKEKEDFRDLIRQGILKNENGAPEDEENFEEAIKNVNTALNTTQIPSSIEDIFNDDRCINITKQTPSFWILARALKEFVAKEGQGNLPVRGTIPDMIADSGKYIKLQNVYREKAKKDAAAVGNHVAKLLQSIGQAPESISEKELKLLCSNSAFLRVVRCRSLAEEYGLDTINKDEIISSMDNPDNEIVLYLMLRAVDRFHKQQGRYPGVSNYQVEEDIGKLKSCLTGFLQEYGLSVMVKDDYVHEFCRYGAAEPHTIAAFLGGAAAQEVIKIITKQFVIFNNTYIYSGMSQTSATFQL
Rpn11 inh = Rpn11 (human) deubiquitinase inhibition | actives 0.59% (n = 360,000) | O00487 | AID 588493 | inhibition, % at 20 µM | human 26S proteasome, Ub4-pepOG fluorescence polarization; 20S core pre-blocked with epoxomicin;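 active means inhibition at 20 µM, scaled to each plate's controls, above about 33%, limit read from the data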
TPT1 inhibitor = inhibitors of Candida albicans tRNA 2'-phosphotransferase TPT1. recombinant caTPT1, FP RNA substrate dephosphorylation. inhibition, % at 5 µM. actives 0.81% (n = 300,000). AID 1962;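 active means inhibition above the mean of all tested compounds plus 3 SD, set per screening campaign, cut at about 24% in these data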;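 further: plate controls were DMSO alone for no effect and ferristatin control at 100 nM for full effect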
Neddyl conf = cullin neddylation inhibition, confirmation. shares compounds with Neddylation inh. TR-FRET cullin neddylation biochemical assay. calls only at 25 µM. actives 13% (n = 1,800); in the data active means inhibition above about 40%;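 further: neddylation substrate is the cullin 1 ring ligase complex with SKP2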
* hit, by the source's call; i = inactive; x = no result given; + = active, no number.

SMILES | HNF4A DNA FP | Rin1 Abl inh | CSN inh | Neddylation inh | Rpn11 inh | TPT1 inhibitor | Neddyl conf
CCOc1ccc(CCNC(=O)COC(=O)c2cccc(N(C)C)c2)cc1OCC | -0.5 | -1.6 | 1.4 | 40.0* | 4.3 | 3.4 | i
Cc1ccc(NS(=O)(=O)c2c(C)ccc3nsnc23)c([N+](=O)[O-])c1 | 1.9 | 2.9 | -0.6 | -28.3 | -0.8 | -0.3 | x
COc1cc(/C=C2\CCC(C3CCCC3)C2=O)cc(OC)c1OC (stereo not drawn) | -1.3 | 1.6 | -2.0 | -3.8 | -5.9 | -0.1 | x
COc1c2c(cc3oc(CO[C@@H]4O[C@H](CO)[C@@H](O)[C@H](O)[C@H]4O)cc(=O)c13)O[C@H](C(C)(C)O)C2 | 0.5 | 2.9 | 1.8 | 34.8* | 1.5 | x | i
Cn1cnc(S(=O)(=O)Nc2ccc(OC(F)F)cc2)c1 | 0.7 | -4.8 | 1.8 | 49.0* | -2.0 | -0.7 | i
CCN(CC)c1ccc(/C=N/Nc2nn[nH]n2)cc1 | 9.7 | -6.2 | 2.8 | 5.0 | -4.5 | 0.5 | x
O=C(N/N=C/c1ccccc1O)C1(O)c2ccccc2-c2ccccc21 | 2.1 | -1.1 | 1.5 | 46.4* | -7.3 | 0.3 | i
O=C(Nc1cccc(C(F)(F)F)c1)c1cccnc1NCCc1ccccc1 | 4.5 | 0.8 | -3.8 | x | 0.2 | -3.4 | x
Cc1nc(S/C(=C/c2ccc(-c3ccc(C(=O)O)cc3)o2)C(=O)O)n[nH]1 | 3.0 | -3.2 | 10.0 | -5.5 | 17.2 | 15.7 | x
COC(=O)CSc1nc(C)cc(C(F)(F)F)c1C#N | 3.4 | -0.5 | -0.2 | 5.9 | 1.6 | 3.6 | x
Cn1cncc1C#Cc1ccc2cc(C(C)(C)O)oc(=O)c2c1 | 0.6 | -3.0 | 4.2 | 20.3 | 4.4 | x | x
O=C(c1ccco1)N1CCN(C(=O)c2cc(-c3ccccc3)nc3ccccc23)CC1 | -0.4 | -1.1 | 9.6 | -9.7 | 1.8 | -0.4 | x
COc1ccc(OC)c(-c2csc3nnc(SCC(=O)Nc4ccc(NC(C)=O)cc4)n23)c1 | 0.3 | -3.6 | 1.9 | 1.4 | -4.7 | -0.6 | x
COCCn1c(=O)[nH]c2cc(C(=O)OC)ccc2c1=O | 3.1 | 0.7 | -2.6 | 41.8* | 4.4 | -1.2 | i
Cc1nn(-c2ccccc2)c(N2CCCC2)c1/C=N/NC(=O)c1ccccc1O | -2.4 | -4.5 | -15.1 | 45.2* | 1.9 | -2.1 | i
Cc1cc(NC(=O)c2sc3ccccc3c2O)no1 | 6.2 | -2.5 | -0.4 | x | -9.4 | x | x
O=C1c2ccc(-c3ccc4c(c3)C(=O)N(CCCO)C4=O)cc2C(=O)N1CCCO | -3.7 | -3.1 | -0.3 | 53.8* | 0.7 | -3.9 | i
CCN(CC)c1ccc(C2C(C(=O)OC)=C(C)NC(C)=C2C(=O)OC)cc1 | 0.1 | -0.8 | -1.5 | 29.6 | 0.6 | -0.1 | x
O=C(O)c1ccc(N2CCCCCC2)c(N2C(=O)c3ccccc3C2=O)c1 | 0.2 | -0.2 | -3.2 | 2.4 | -2.5 | -5.5 | x
CN(C)c1cccc(C(=O)OCC(=O)Nc2ccccc2-c2ccccc2)c1 | 1.0 | -0.7 | 0.5 | 40.0* | -0.7 | 1.2 | i
Cc1ccc(NS(=O)(=O)c2cccc(C(=O)N/N=C/c3ccc4c(c3)OCCO4)c2)c(C)c1 | -0.4 | -2.5 | -0.9 | 49.0* | -3.4 | 0.6 | i
Fc1ccc(-c2ccc3c(c2)C2CC3CCN2)cc1 (stereo not drawn) | 1.8 | -3.8 | -1.0 | -9.3 | 3.1 | x | x
Cc1ccc(-c2cc(C(=O)NCc3ccccn3)c3ccccc3n2)cc1 | -2.2 | -4.4 | 6.7 | 40.6* | 0.1 | -0.6 | i
CCOc1ccc(OCCC(=O)OCC(=O)NC2CCCCC2)cc1 | -1.3 | -2.5 | -3.2 | 1.8 | -3.9 | 1.3 | x
Clc1cccc(-c2ccc(/C=N/n3cnnc3)o2)c1 | 1.2 | -4.6 | 0.7 | -30.9 | -5.8 | -4.1 | x
SMILES | HNF4A DNA FP | Rin1 Abl inh | CSN inh | Neddylation inh | Rpn11 inh | TPT1 inhibitor | Neddyl conf
COCCCN(Cc1cc(OC)c(OC)c(OC)c1)C(=S)Nc1cccc(SC)c1 | 4.3 | 2.1 | 0.2 | -7.6 | -2.1 | x | x
CCCCN1CC(COCc2ccccc2)Oc2cccc(OCc3ccc(OC)cc3)c2S1(=O)=O (stereo not drawn) | -2.4 | -2.4 | -1.5 | 10.6 | -1.6 | x | x
Cc1ccc(Nc2ccc(C(=O)NCCc3ccccc3)cn2)cc1 | 0.5 | -1.1 | -9.5 | 40.9* | -4.5 | -5.0 | i
Cc1cccc(N(C(=O)c2snc(C(N)=O)c2N)C(C(=O)NCC2CCCO2)c2cccs2)c1 (stereo not drawn) | 2.8 | -0.8 | 0.7 | 44.5* | -14.0 | -2.4 | i
CCn1c(=O)c(-c2ccccc2)c(O)c2ccccc21 | 3.1 | -4.8 | 1.0 | 40.9* | -3.3 | 0.0 | +
O=[N+]([O-])c1ccc(NN=Cc2cccc(O)c2)nc1 | 2.6 | -1.5 | -1.1 | -35.5 | -0.1 | x | x
CCOc1ccccc1C1C(C#N)=C(N)Oc2cc(N)ccc21 (stereo not drawn) | -2.6 | -1.1 | 4.6 | 46.7* | -7.4 | 2.9 | i
CN1CCc2c(sc3nc(SCC(=O)N4CCOCC4)nc(N)c23)C1 | 3.1 | -6.2 | 6.0 | 41.9* | 0.2 | -3.3 | i
CC(C)CN1C(=O)c2ccc(NC(=O)C3CC3)cc2C1=O | -0.7 | 1.4 | 1.4 | 41.4* | -3.7 | 3.7 | i
CN(C)CCN(C(=O)/C=C/c1cccs1)c1nc2ccc(Br)cc2s1 | -1.7 | -2.4 | 1.0 | 40.1* | -3.0 | -3.1 | i
CCc1ccccc1NC(=O)CC1SCCNC1=O (stereo not drawn) | 5.2 | 5.7 | -7.3 | 1.4 | 1.6 | 1.2 | x
Cc1ccc(NC(=O)c2cc3ccccc3cc2O)cc1 | -0.9 | -2.5 | -2.1 | 43.1* | 4.5 | -9.3 | i
COc1ccc(Cl)cc1-c1cc(C(=O)Nc2ccc(Br)cc2)[nH]n1 | -5.2 | -0.8 | 7.1 | -11.8 | 3.3 | x | x
COC(=O)c1nc2cc3c(cc2c(C)c1C(=O)OC)OCO3 | -2.9 | 0.5 | 4.1 | 57.5* | -7.4 | -0.4 | +
COc1ccccc1NS(=O)(=O)c1cccc(C(=O)N/N=C/c2ccc(N3CCOCC3)cc2)c1 | 0.8 | -5.3 | -0.7 | 41.0* | 9.4 | -3.2 | i
CCC(C)NC(=O)CCSc1ccc(C)cc1 (stereo not drawn) | -2.7 | -0.6 | -2.5 | -0.2 | -1.6 | -0.2 | x
Cc1ccc(Cl)c(OCC(=O)NCC(c2cccs2)N2CCOCC2)c1 (stereo not drawn) | 2.1 | 0.0 | 6.1 | 12.2 | -7.1 | 1.4 | x
COc1cccc(/C=C/C(=O)OCC(=O)NCC2CCCCC2)c1OC | -0.4 | 1.3 | 0.9 | 30.5* | -7.6 | x | i
CCOc1cc(C2NC(=O)c3ccccc3O2)ccc1OC (stereo not drawn) | -1.4 | -1.3 | 0.7 | 44.3* | -1.6 | 1.6 | i
CCOc1ccc(NC(=S)N2CCN(c3ccc(N4CCOCC4)nn3)CC2)cc1 | -2.0 | 0.0 | -0.9 | 42.4* | -11.3 | 3.0 | i
NC(=O)/C(=C/c1ccco1)C(N)=S | -10.9 | 3.2 | 8.6 | 68.1* | -22.0 | -9.8 | i

Compound activity: PubChem BioAssay, several laboratories
